Compound activity as filed in PubChem.
Compounds with a hit are over-represented: about 8.9% of the library has one in this group of screens.
Lmaj promast: inhibitors of Leishmania major promastigote growth; Leishmania major promastigotes, resazurin fluorescence viability; inhibition, % at 10 µM; 9% of 200,000 active; in the data active = inhibition above about 50%;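 note: promastigotes grown with compound for 44 hours at 28 °C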
HSV replic up: increases HSV replication in cells | HSV replication augmentation in cells, fold increase | maximum fold increase | 0.005% of 220,000 active; in the data active = maximum fold increase above about 1.5; tested in PC3 cells
MT stabilize HCS: stabilizes microtubules in HeLa cells; HeLa tubulin immunostaining HCS, 24 h; share of cells brighter than vehicle mean+2SD; % tubulin-high responders, % at 10 µM; 0.83% of 200,000 active; AID 2205;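 active = plate Z-score above 3 for both tubulin-high and condensed-nucleus cell shares, with cell loss under 80%, at 10 µM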;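 note: anti alpha tubulin signal scored within the nucleus-defined area of each cell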
Dynein cargo inh: blocks dynein driven cargo transport along microtubules | 3617.4 mouse cells, GR-EGFP nuclear translocation imaging; test concentration mostly 20 µM; stimulated with dexamethasone, 1 µM; active compounds read low | z-score, hits read low | 0.47% of 220,000 active;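 active = plate z-score of nuclear minus cytoplasmic receptor signal below a set negative limit, without overly bright fluorescence or cell loss, cut at about -3.5 in these data, passing the limit was not always enough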;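 note: z-score of nuclear minus cytoplasmic ring GR-EGFP intensity difference per well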
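Buffer or medium: tet-free, stripped-serum medium; Also added: dexamethasone, 1.0 µM final; Technique: high-content fluorescence imaging after fixation; Times: 48 h induction, 1 h compound, 30 min dex at 37 °C; Read-out: per-cell GR-EGFP intensity, nucleus versus surrounding cytoplasmic ring, well-averaged.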
bCat nuc transl: alters nuclear translocation of beta-catenin in HeLa cells; immunofluorescence imaging; nuclear translocation activity, % at 5 µM; 0.3% of 190,000 active; AID 1665;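 active = nuclear translocation activity above 50% at 5 µM, with a well cell count of 50 or more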;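 note: per-cell ratio of nuclear to cytoplasmic median beta-catenin stain intensity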
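assay system = human HeLa cells, endogenous beta-catenin | times = compound treatment 24 h, 37°C, 5% CO2 | detection = Anti-beta-catenin immunofluorescence on PFA-fixed, Triton-permeabilized cells, DAPI nuclei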
Each line names hits and unclear results; the compound was inactive in the other large screens.

CCN(CC)CCc1c(C)[nH]c(C(=O)OCc2ccccc2)c1C	Lmaj promast 100 (no result: bCat nuc transl)
NC(=O)c1c(NC(=O)CCCn2cnc([N+](=O)[O-])n2)sc2c1CCCC2	Lmaj promast 55
O=C(Nc1cccc(-c2cn3cccnc3n2)c1)c1ccco1	Lmaj promast 100.1
CCN(CC(=O)Nc1ccc2c(c1)CCC2)Cc1nc2ccccc2c(=O)[nH]1	none
O=C(Nc1cccc(C(F)(F)F)c1)c1cc2c(=O)c3ccccc3oc2nc1C(F)(F)F	Lmaj promast 62
c1ccc(C(c2nnnn2C2CCCC2)N2CCN(c3nc4ccccc4s3)CC2)cc1 (stereo not given)	Lmaj promast 95
CCOC(=O)C1=C(O)/C(=C/c2cccc(OC)c2O)N=C1C	Lmaj promast 63
CC(=O)c1c(C)[nH]c(C(=O)N2CCN(c3ccc(F)cc3)CC2)c1C	none (no result: bCat nuc transl)
COc1ccc(-c2coc3cc4oc(=O)c5ccccc5c4cc23)cc1F	bCat nuc transl 141.4
COc1cc(OC)c(N(C)S(=O)(=O)c2cccc(C(=O)OCC(=O)NCc3ccco3)c2)cc1Cl	Lmaj promast 53.2
CC(C)N1CCC(N2CCN(CCCc3ccccc3)CC2CCO)CC1 (stereo not given)	none
O=C(c1cccc(C(=O)N2CCN(Cc3ccccc3)CC2)c1)N1CCN(Cc2ccccc2)CC1	none
CS(=O)(=O)N1CCCC(C(=O)NCCCN2CCN(Cc3ccccc3)CC2)C1 (stereo not given)	none
CCc1ccc(OCC(=O)N(C)CCC#N)c(Br)c1	none (no result: bCat nuc transl)
O=C(CSc1nc2ccccc2[nH]1)N1CCN(S(=O)(=O)c2ccc(Cl)cc2)CC1	Lmaj promast 64.5 (no result: bCat nuc transl)
O=C(Nc1ccccc1C(F)(F)F)N1CCC(N2CCCCC2)CC1	none
Cn1cc(/C=C(\C#N)C(=O)Nc2ncc(Cc3cccc(Cl)c3)s2)c2ccccc21	Lmaj promast 91
Fc1cccc(Cc2noc(CN3CCCN(C4Cc5ccccc5C4)CC3)n2)c1	Lmaj promast 88
COc1ccc(NC(=O)C2CC(=O)n3cnnc3S2)cc1 (stereo not given)	Lmaj promast 98
O=C(Nc1cccc(Cl)c1)Nc1nnc(-c2ccncc2)s1	Lmaj promast 65
COc1ccc(NC(=S)Nc2cc(S(=O)(=O)N3CCCCC3)ccc2OC)cc1	Lmaj promast 91
Cc1ccc(S(=O)(=O)N2CCOCC2)cc1C(=O)N1c2ccccc2Sc2ccccc21	Lmaj promast 99.0
Cc1cc(Nc2ccc(F)c(Cl)c2)n2ncnc2n1	none
O=C(N/N=C1/CCS(=O)(=O)c2ccc(F)cc21)c1ccccn1	none
CCOc1ccc(N2C(=O)C(CC(=O)Nc3ccccc3)N(Cc3ccccn3)C2=S)cc1 (stereo not given)	none (no result: bCat nuc transl)
Cc1ccc(CC(CC(=O)NCCc2ccc3c(c2)OCO3)C(=O)O)cc1 (stereo not given)	none
CCOC(=O)c1nnc(-c2ccccc2)nc1NC	none (no result: bCat nuc transl)
Cc1cccc(C)c1OCC(=O)Nc1ccc(S(=O)(=O)Nc2ccccn2)cc1	none
COc1cc(CNC(C)(C)CO)cc(Br)c1OCc1ccc(Cl)cc1	Lmaj promast 98.3
Cc1cc(=O)[nH]c(N2CCN(C(c3ccccc3)c3ccccc3)CC2)n1	none
CSc1ccc(/C=N/NC(=O)c2ccc(O)cc2)cc1	Lmaj promast 96.0
CC(C)(C)[C@@H]1C=C(C(=O)Nc2ccccc2)O[C@H](OCc2ccc(CO)cc2)C1	Lmaj promast 99
c1ccc(C2=Nc3c(ccc4ccccc34)C(c3ccncc3)=NN2)cc1	none
COC(=O)CCN1CCN(S(=O)(=O)c2ccccc2Br)CC1	none
COc1nnc(-c2ccccc2)s1	none (no result: bCat nuc transl)
CC(C)(C)NC(=O)CCN(/N=C/c1ccc([N+](=O)[O-])o1)C1=NS(=O)(=O)c2ccccc21	Lmaj promast 99
COc1ccccc1Nc1nc(-c2ccc3c(c2)NC(=O)CO3)cs1	MT stabilize HCS 23.7
CCOc1c(Br)cc(CNCc2cccs2)cc1OC	none
Cn1c(C(=O)NCCOc2ccccc2Cl)cc(=O)n(C)c1=O	none
CC1=CC(=NOC(=O)c2cccc([N+](=O)[O-])c2)C=C(C)C1=O	Lmaj promast 100.2
CC1CCC(C(=O)c2c(O)c3ccccc3oc2=O)CC1 (stereo not given)	Lmaj promast 99 (no result: bCat nuc transl)
O=C(/C=C/c1ccccc1Cl)N1CCN(c2ncccn2)CC1	Lmaj promast 59 (no result: bCat nuc transl)
O=C(Nc1nnc(Cc2ccc([N+](=O)[O-])cc2)s1)c1ccc2c(c1)OCO2	none (no result: Lmaj promast, MT stabilize HCS)
OCC1(Cc2cccc(Cl)c2)CCCN(Cc2cnn(-c3ccccc3)c2)C1 (stereo not given)	Lmaj promast 85
CCCc1[nH]nc2c1C(C1CCCCC1)C(C#N)=C(N)O2 (stereo not given)	Lmaj promast 92.6
CCC(C)NC(=O)c1ccccc1NC(=O)C1COc2ccccc2O1 (stereo not given)	none
CCCCCCOC(=O)C(C#N)c1nc2ccccc2nc1N1CCN(C)CC1 (stereo not given)	Lmaj promast 54
Cc1cc2nc(Sc3c([N+](=O)[O-])nc(C)n3Cc3ccccc3)[nH]c2cc1C	Lmaj promast 93
O=C1c2ccccc2S(=O)(=O)N1CC(O)COc1ccc(Cl)cc1 (stereo not given)	none
Cn1c(O)c(N=Nc2nc(-c3ccccc3)cs2)c2ccccc21	Lmaj promast 66 (no result: bCat nuc transl)
CC(=O)NN1C(=O)c2ccccc2NC1c1ccc([N+](=O)[O-])o1 (stereo not given)	Lmaj promast 66.0
Cc1cc(N2CCCN(C)CC2)nc2cc(Cl)ccc12	Lmaj promast 80
Cc1ccc(N2C(=O)CC(N3CCN(C4CCc5ccccc5C4)CC3)C2=O)cc1 (stereo not given)	Lmaj promast 87
COc1nc(N/N=C/c2ccc(-c3cccc([N+](=O)[O-])c3)o2)nc(N2CCOCC2)n1	none
CCOC(=O)C1CCN(C(=O)CN(Cc2ccccc2)S(C)(=O)=O)CC1	none (no result: bCat nuc transl)
COc1cccc(NC(=O)c2ccc(S(=O)(=O)N3CCCCC3)cc2)c1	none
CC(C)(C)SCCNC(=O)Nc1ccccc1	Lmaj promast 53.9
Cc1ccc(S(=O)(=O)N(C)CC(O)Cn2c3ccccc3c3ccccc32)cc1 (stereo not given)	none
O=C(c1ccccc1)c1ccccc1N/C=C/c1nnnn1-c1ccccc1	Lmaj promast 54 (no result: bCat nuc transl)
